The entries come from a sample that favours hits as a whole.
B2AR ag = activates human beta-2 adrenergic receptor causing internalization; hit rate 0.43% among 340,000; AID 504454; response, % (concentration not given with the values); Am2.2-beta2AR cells, FAP receptor internalization, flow cytometry; P07550;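 active means response above a set limit, near 3 SD of response in nonfluorescent compounds, cut at about 42% in these data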
Target sequence (P07550 whole entry, looked up): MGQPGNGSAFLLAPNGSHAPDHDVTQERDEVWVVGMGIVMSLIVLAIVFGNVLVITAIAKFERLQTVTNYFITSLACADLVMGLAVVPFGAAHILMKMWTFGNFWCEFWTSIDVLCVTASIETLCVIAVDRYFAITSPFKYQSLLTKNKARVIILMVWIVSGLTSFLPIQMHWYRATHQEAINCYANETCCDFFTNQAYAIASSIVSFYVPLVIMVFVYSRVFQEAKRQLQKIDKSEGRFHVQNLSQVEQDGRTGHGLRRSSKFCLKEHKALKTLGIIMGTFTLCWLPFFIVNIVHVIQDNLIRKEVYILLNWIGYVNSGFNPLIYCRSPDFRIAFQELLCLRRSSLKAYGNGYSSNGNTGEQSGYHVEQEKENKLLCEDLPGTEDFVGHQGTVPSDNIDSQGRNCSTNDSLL
CHOP UPR activ = apoptotic UPR (CHOP) activation | CHO-CHOP luciferase reporter, luminescence; percent of tunicamycin response over DMSO baseline | activation, % at 10 µM | AID 449763 | hit rate 0.34% among 330,000;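 active means at 10 µM dose, activation of 40% or more, normalized to positive control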
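assay system = CHO CHOP reporter cells | amount = 500 CHO-CHOP cells per well | buffer or medium = F12 with 10% FBS | incubation = 16-18 h cell attachment, then 6 h compound exposure, 37 °C | detection = luminescence read with Steady-Glo | read-out = percent activation relative to tunicamycin control | controls = tunicamycin high control, DMSO low control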
UPR XBP1 act = adaptive UPR (XBP1) activation. CHO-XBP1 luciferase reporter, IRE1-XBP1 UPR activation, luminescence; percent of tunicamycin response, DMSO as zero. activation, % at 20 µM. hit rate 0.33% among 330,000. AID 463104;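 active means versus positive control, 20 µM dose yields 30% or more activation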
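Test system: CHO-XBP1 luciferase reporter cells | Buffer or medium: Serum-containing F12 medium, 10% FBS | Schedule: 6 h compound exposure at 37 °C, 5% CO2 | Detection: Steady-Glo luciferase glow luminescence, 10 min after reagent addition | Read-out basis: Activation, % of tunicamycin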
CHOP inhibitor = CHOP inhibition in unfolded protein response; inhibition, % at 10 µM; hit rate 3.8% among 220,000; CHO-K1 CHOP-promoter luciferase, tunicamycin-induced, 15-18 h;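 active means compounds that reduced the stress-induced luciferase reporter signal by more than about 70% of percent inhibition, limit read from the data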
VLA-4 inh = inhibition in a human VLA-4 binding assay; VLA-4 expressing cells, ligand binding flow cytometry; inhibition, % (about 7 µM as worked out from the volumes in the protocol); hit rate 0.2% among 330,000; in the data active means inhibition above about 50%
Each line names hits and unclear results; the compound was inactive in the other large screens.

O=C(Nc1ccc(CN2CCOCC2)cc1)c1ccc(-c2ccc(Br)cc2)o1	CHOP inhibitor 80
CCn1c2c(c3cc(Cl)ccc31)CCCC2=O	CHOP inhibitor 76
COc1ccc(/C=C2\Sc3ccc(C(=O)NCC4CCCO4)cc3N(C)C2=O)cc1 (stereo unspecified)	none (no result: CHOP inhibitor)
Clc1ccc2[nH]c3c(c2c1)CCc1cn[nH]c1-3	CHOP inhibitor 87
CCOC(=O)c1cccc(NC(=O)/C=C/c2cccc([N+](=O)[O-])c2)c1	CHOP inhibitor 84
CCc1ccc(Nc2nc(N)nc(CSc3nnnn3-c3ccccc3)n2)cc1	CHOP inhibitor 88.0
COc1ccc(C2/C=C\CN(C(=O)Nc3ccc(C(F)(F)F)cc3)CC(=O)N2Cc2ccc(F)cc2)cc1 (stereo unspecified)	CHOP inhibitor 75
COC(=O)c1ccc(OCC(O)CN(CC(C)C)CC(C)C)cc1 (stereo unspecified)	CHOP inhibitor 87
O=C(Nc1ccccc1)Nc1ncc([N+](=O)[O-])s1	CHOP inhibitor 86 (no result: VLA-4 inh)
Cc1ccc(C(=O)OC(C)C(=O)Nc2ccc3c(c2)OCO3)c(O)c1 (stereo unspecified)	none (no result: CHOP inhibitor)
CCOC(=O)C1(C(C)(C)CC)CC(CSc2nc3ccccc3[nH]2)OC1=O (stereo unspecified)	CHOP inhibitor 75
CC1CCCCC1NC(=O)c1cc(S(=O)(=O)N2CCOCC2)ccc1Cl (stereo unspecified)	none (no result: CHOP inhibitor)
Nc1c(N=Nc2cccc(Cl)c2)c(=O)[nH]n1-c1ccccc1	CHOP inhibitor 72
N#Cc1cccc(C#N)c1Oc1ccc(N)cc1	none
CCN1C[C@@H]2[C@@H]3C(=O)N(C)C(=O)[C@@H]3[C@](Cc3ccccc3)(C(=O)OC)N2C1=NCc1ccccc1	none (no result: CHOP UPR activ, UPR XBP1 act, CHOP inhibitor, VLA-4 inh)
O=C(CNC(=O)c1ccco1)OCc1cccc(Cl)c1	CHOP inhibitor 74
CC(C)Nc1nc(Oc2cccc(Cl)c2Cl)cc(C(F)(F)F)n1	CHOP inhibitor 75
CCCn1c(NC(=O)c2ccc(Br)cc2)nc2ccccc21	CHOP inhibitor 83
Cc1ccc(SCC(=O)OCC(=O)N2CCN(C(=O)c3ccco3)CC2)c(C)c1	none (no result: CHOP inhibitor)
O=C(O)c1nn(CC(=O)N(C2CCCCC2)C2CCCCC2)c(=O)c2ccccc12	CHOP inhibitor 93
Cc1ccc(-c2[nH]nc(N)c2N=Nc2ccccc2C)cc1	none
Cc1ccc(-c2[nH]nc(N)c2N=Nc2cccc(Cl)c2C)cc1	CHOP inhibitor 92 (no result: CHOP UPR activ, UPR XBP1 act, VLA-4 inh)
COC(=O)c1sc(-c2ccccc2)cc1NC(=O)c1ccc(OC)cc1	none
Cc1cccc(NC(=O)c2nc[nH]c2C(=O)N[C@@H](C)C(=O)OC(C)(C)C)c1	CHOP inhibitor 86
O=C(Nc1ccccc1)c1nn(-c2ccccc2)c(=O)cc1C(F)(F)F	CHOP inhibitor 73.0
CC(=O)N1CCN(CC(=O)Nc2ccccc2Sc2ccc(Cl)cc2)CC1	none
COc1cc[n+]([O-])cc1[N+](=O)[O-]	none (no result: CHOP UPR activ, UPR XBP1 act, CHOP inhibitor, VLA-4 inh)
Cc1ccc(/C(N)=N/OC(=O)COc2ccccc2Cl)cc1	CHOP inhibitor 70
COc1ccc(C(=O)c2no[n+]([O-])c2C(=O)c2ccc(OC)cc2)cc1	B2AR ag 44
O=C(CCCN1C(=O)/C(=C/c2ccccc2Cl)SC1=S)NNC(=O)c1ccccc1	CHOP inhibitor 86
COc1ccc(/C=c2\sc3nc(-c4ccccc4)c(-c4ccccc4)n3c2=O)cc1OC	none
CCSc1cnn(-c2ccccc2)c(=O)c1Cl	none (no result: CHOP inhibitor)
CC(OC(=O)c1ccccc1CCc1ccccc1)C(N)=O (stereo unspecified)	none (no result: CHOP inhibitor)
O=C(C=Cc1cccc(O)c1)c1ccccc1O	B2AR ag 56 (no result: CHOP UPR activ, UPR XBP1 act, CHOP inhibitor, VLA-4 inh)
CC(C)c1cccc(C(C)C)c1NC(=O)c1ccc(OCC(=O)NCc2ccccc2)cc1	CHOP inhibitor 94 (no result: B2AR ag)
CCCC(=O)n1nc(-c2cccnc2)nc1NCc1ccccc1	CHOP inhibitor 70.2 (no result: CHOP UPR activ, UPR XBP1 act, VLA-4 inh)
C=CCn1c(SCC(=O)Nc2ccc3c(c2)CCC3)nc2ccccc2c1=O	none
Cc1ccc(N=Nc2c(N)nn3c(N)c(C#N)c(C)nc23)cc1	CHOP inhibitor 73.4
Cc1noc(C)c1NC(=O)Nc1cccc2c1O[C@H](CN(C)C(=O)NC1CCCCC1)[C@@H](C)CN([C@H](C)CO)C2=O	none (no result: CHOP inhibitor)
O=[N+]([O-])c1ccc(N=Nc2c(Cl)cc(O)cc2Cl)cc1	B2AR ag 55, CHOP inhibitor 102 (no result: CHOP UPR activ, UPR XBP1 act)
COc1ccc(C(=O)N/C(=C\c2cn(C)c3ccccc23)C(=O)NCCCN2CCOCC2)cc1	none (no result: CHOP inhibitor)
CCOC(=O)N1CCN(S(=O)(=O)c2cc(OCC(=O)NC3CCCCC3)c(C)cc2Cl)CC1	CHOP inhibitor 75
CC(OC(=O)CCN1C(=O)c2cccc([N+](=O)[O-])c2C1=O)C(=O)Nc1cc(Cl)cc(Cl)c1 (stereo unspecified)	CHOP inhibitor 82
Cc1ccc(C2=NOC(=O)/C2=C\c2ccc(C)o2)cc1	B2AR ag 56
COC(=O)C1CCN(C(=O)c2cc(S(=O)(=O)N3CCCCC3)ccc2Cl)CC1	none (no result: CHOP inhibitor)
COCCN1CC(CNC(=O)c2cc(COc3ccc(C)c(C)c3)on2)CC1=O (stereo unspecified)	none (no result: CHOP inhibitor)
CCCc1nnc(NC(=O)Cn2c(=O)oc3ccccc32)s1	none
Cc1cc(C)cc(C(=O)N[C@@H](C)C(=O)N2CCC3(CC2)NCCc2[nH]cnc23)c1	none (no result: CHOP inhibitor)
Cc1cccc(Oc2cc([N+](=O)[O-])cc3c2C(=O)Nc2ccccc2O3)c1	CHOP inhibitor 92
C[C@@H]1CN([C@@H](C)CO)C(=O)c2cc(NC(=O)Nc3ccc(F)cc3)ccc2O[C@@H]1CN(C)Cc1ccc(Oc2ccccc2)cc1	none (no result: CHOP inhibitor)
O=C(COc1ccccc1)N(Cc1ccccc1)c1nc(-c2ccccc2)cs1	none
CCn1c2ccccc2c2cc(NC(=O)c3coc(=O)c(Br)c3)ccc21	CHOP UPR activ 99.5, UPR XBP1 act 73.3 (no result: B2AR ag)
COc1nc(N2CCOCC2)nc(C)c1[N+](=O)[O-]	none
COc1ccc(Cn2c(C(F)(F)F)ccc(C(N)=O)c2=O)cc1	none
COc1ccc2cc(C(=O)NCCCN3CCCC3=O)[nH]c2c1	none (no result: CHOP inhibitor)
CCn1c(C)cc2c(c1=O)C(c1ccccc1)C(C(=O)OC)=C(N)O2 (stereo unspecified)	none
Cc1ccc2nc(NC(=O)c3ccc4c(c3)OCO4)sc2c1	CHOP inhibitor 93
Cc1sc2ncn(CC(=O)NC3CCCCC3)c(=O)c2c1C	none (no result: CHOP inhibitor)
Clc1ccc(N=c2ssnc2Cl)nc1	CHOP inhibitor 103
Cc1ccc(Cn2ncc3c(N4CCN(Cc5ccc(Cl)cc5)CC4)ncnc32)cc1	CHOP inhibitor 79
Cc1nc(N2CCOCC2)nc(OC(C)C)c1[N+](=O)[O-]	CHOP inhibitor 84
O=c1c(O)c(-c2ccc3c(c2)OCO3)oc2ccccc12	CHOP inhibitor 74
CC(C)(C)NC(=O)NC(=O)CN1CCN(c2ncc(C(F)(F)F)cc2Cl)CC1	CHOP inhibitor 78
CC(C)(C)C1=CC=C(C(C)(C)C)C(=O)C1=O	CHOP UPR activ 49 (no result: B2AR ag)
CCc1noc(C)c1C(=O)NC1CCCc2c1cnn2-c1ccc(C(C)(C)C)cc1 (stereo unspecified)	none (no result: CHOP inhibitor)
Nc1cc2c(cc1Cl)-c1ccc([N+](=O)[O-])cc1C2=NO	none (no result: CHOP UPR activ, UPR XBP1 act, CHOP inhibitor, VLA-4 inh)

From PubChem
